In ChEMBL document CHEMBL3992522, “Antileishmanial Activity of Pyrazolopyridine Derivatives and Their Potential as an Adjunct Therapy with Miltefosine” (J Med Chem, 2017):

How the values were obtained:
Leishmania donovani [1] = test: Antileishmanial activity against Leishmania donovani MHOM/IN/80/DD8 promastigote forms harboring luciferase gene at 25 uM after 72 hrs by Steady-Glo reagent based luminescence assay relative to control; assay type: functional; conditions: MHOM/IN/80/DD8, 72 h, read-out: GI
Procedure, shortened: (§1)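 Exponential-phase Dd8-Luc promastigotes at 1×10^6/mL in M199 with 10% FBS, 24 °C, given 50 and 25 µM for 72 h. Vehicle 0.1% DMSO. Steady-Glo added 1:1, luminescence (RLU) read. IC50 from four-parameter Hill regression, derived only where inhibition exceeded 90%. Means of at least three independent experiments.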

Leishmania donovani [2] = test: Antileishmanial activity against Leishmania donovani MHOM/IN/80/DD8 promastigote forms harboring luciferase gene at 50 uM after 72 hrs by Steady-Glo reagent based luminescence assay relative to control; assay type: functional; conditions: MHOM/IN/80/DD8, 72 h, read-out: GI; procedure, shortened: as §1
Leishmania donovani [3] = test: Antileishmanial activity against Leishmania donovani MHOM/IN/80/DD8 amastigote forms harboring luciferase gene infected in mouse J774 cells at 25 uM after 72 hrs by Steady-Glo reagent based luminescence assay relative to control; assay type: functional; conditions: MHOM/IN/80/DD8, J774, 72 h, read-out: GI
Procedure, shortened: (§2)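 Stationary-phase luciferase-expressing Dd8 promastigotes infected into J774 macrophages (4×10^4/mL seeded, 24 h, 37 °C, 5% CO2) at 1:8 macrophage:parasite for 24 h. Non-internalised parasites washed off. Compounds added at 50 and 25 µM in RPMI/10% FBS for 72 h. Lysis with Steady-Glo luciferin reagent plus PBS, luminescence read. Inhibition relative to untreated infected controls.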

Leishmania donovani [4] = test: Antileishmanial activity against Leishmania donovani MHOM/IN/80/DD8 amastigote forms harboring luciferase gene infected in mouse J774 cells at 50 uM after 72 hrs by Steady-Glo reagent based luminescence assay relative to control; assay type: functional; conditions: MHOM/IN/80/DD8, J774, 72 h, read-out: GI; procedure, shortened: as §2
Leishmania donovani [5] = test: Antileishmanial activity against Leishmania donovani MHOM/IN/80/DD8 amastigote forms harboring luciferase gene infected in mouse J774 cells after 72 hrs by Steady-Glo reagent based luminescence assay; assay type: functional, cell-based; conditions: MHOM/IN/80/DD8, J774, 72 h
[6] = Cytotoxicity against mouse J774 cells assessed as reduction in cell viability after 72 hrs by MTT assay; assay type: cell-based
Procedure, shortened: (§3)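 Vero and J774 cells seeded at 1×10^5 per well for 24 h, then exposed 72 h to seven two-fold dilutions from 500 to 7.81 μM. MTT solution (5 mg/mL stock) added for 2 h at 37 °C, formazan dissolved in DMSO and read at 540 nm. CC50 derived by the Huber and Koella method.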

[7] = Cytotoxicity against African green monkey Vero cells assessed as reduction in cell viability after 72 hrs by MTT assay; assay type: cell-based; conditions: chlorocebus sabaeus; procedure, shortened: as §3
[8] = Selectivity index, ratio of CC50 for mouse J774 cells to IC50 for Leishmania donovani MHOM/IN/80/DD8 amastigote forms infected in mouse J774 cells; assay type: toxicity, cell-based; conditions: read-out: Ratio CC50/IC50
Procedure, shortened: (§4)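 CC50: Vero or J774 cells (1×10^5/well) exposed 72 h to seven two-fold dilutions, 500–7.81 μM; MTT 2 h at 37 °C, formazan in DMSO read at 540 nm. IC50: luciferase-expressing Dd8 amastigotes in J774 macrophages (1:8), 72 h, luminescence, four-parameter Hill fit. SI = CC50/IC50, IC50 mean of three experiments.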

[9] = Selectivity index, ratio of CC50 for African green monkey Vero cells to IC50 for Leishmania donovani MHOM/IN/80/DD8 amastigote forms infected in mouse J774 cells; assay type: toxicity, cell-based; conditions: read-out: Ratio CC50/IC50; procedure, shortened: as §4
Leishmania donovani [10] = test: Antileishmanial activity against Leishmania donovani amastigote forms infected in Balb/c mouse assessed as inhibition of parasitic burden in liver at 5 mg/kg, po administered for 5 consecutive days measured on day 7 post last treatment by Giemsa staining based assay relative to control; assay type: functional; conditions: 168 h
Leishmania donovani [11] = test: Antileishmanial activity against Leishmania donovani amastigote forms infected in Balb/c mouse assessed as inhibition of parasitic burden in spleen at 5 mg/kg, po administered for 5 consecutive days measured on day 7 post last treatment by Giemsa staining based assay relative to control; assay type: functional; conditions: 168 h
Mus musculus [12] = test: Decrease in TGFbeta level in Balb/c mouse splenocytes infected with Leishmania donovani amastigote forms at 25 mg/kg, po administered for 5 consecutive days measured on day 4 post last treatment by sandwich ELISA relative to control; assay type: functional; conditions: 96 h
Mus musculus [13] = test: Increase in IFNgamma level in Balb/c mouse splenocytes infected with Leishmania donovani amastigote forms at 25 mg/kg, po administered for 5 consecutive days measured on day 4 post last treatment by sandwich ELISA relative to control; assay type: functional
Mus musculus [14] = test: Increase in TNFalpha level in Balb/c mouse splenocytes infected with Leishmania donovani amastigote forms at 25 mg/kg, po administered for 5 consecutive days measured on day 4 post last treatment by sandwich ELISA relative to control; assay type: functional
Mus musculus [15] = test: Increase in IL-12 level in Balb/c mouse splenocytes infected with Leishmania donovani amastigote forms at 25 mg/kg, po administered for 5 consecutive days measured on day 4 post last treatment by sandwich ELISA relative to control; assay type: functional
Mus musculus [16] = test: Increase in IFNgamma level in Balb/c mouse splenocytes infected with Leishmania donovani amastigote forms at 25 mg/kg, po administered for 5 consecutive days measured on day 7 post last treatment by sandwich ELISA relative to control; assay type: functional
Mus musculus [17] = test: Increase in TNFalpha level in Balb/c mouse splenocytes infected with Leishmania donovani amastigote forms at 25 mg/kg, po administered for 5 consecutive days measured on day 7 post last treatment by sandwich ELISA relative to control; assay type: functional
Mus musculus [18] = test: Increase in IL-12 level in Balb/c mouse splenocytes infected with Leishmania donovani amastigote forms at 25 mg/kg, po administered for 5 consecutive days measured on day 7 post last treatment by sandwich ELISA relative to control; assay type: functional
Mus musculus [19] = test: Decrease in IL-10 level in Balb/c mouse splenocytes infected with Leishmania donovani amastigote forms at 25 mg/kg, po administered for 5 consecutive days measured on day 4 post last treatment by sandwich ELISA relative to control; assay type: functional; conditions: 96 h
Mus musculus [20] = test: Decrease in TGFbeta level in Balb/c mouse splenocytes infected with Leishmania donovani amastigote forms at 25 mg/kg, po administered for 5 consecutive days measured on day 7 post last treatment by sandwich ELISA relative to control; assay type: functional; conditions: 168 h
Mus musculus [21] = test: Decrease in IL-10 level in Balb/c mouse splenocytes infected with Leishmania donovani amastigote forms at 25 mg/kg, po administered for 5 consecutive days measured on day 7 post last treatment by sandwich ELISA relative to control; assay type: functional; conditions: 168 h
Mus musculus [22] = test: (§5) Increase in iNOS-mediated NO generation in Balb/c mouse splenocytes infected with Leishmania donovani amastigote forms at 25 mg/kg, po for 5 consecutive days measured on day 4 post last treatment followed by soluble Leishmania donovani promastigote antigen-stimulation for 72 hrs by Griess assay relative to control; assay type: functional
Mus musculus [23] = test: as §5, with “5” for “25”, “4 and 7” for “4”; assay type: functional
Procedure, shortened: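 Splenocytes from treated infected BALB/c mice (5-day regimen, i.p. test compound, oral miltefosine; n = 5) isolated day 4 and day 7 post-treatment. Cultured in phenol red-free RPMI 1640 with 5 μg/mL SLA for 72 h at 37 °C, 5% CO2. Supernatant nitrite measured by Griess assay at 540 nm against a sodium nitrite standard curve.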

SMILES: CCCCCCCCCCCCCCCCOP(=O)([O-])OCC[N+](C)(C)C [MILTEFOSINE]
- inhibition of growth at 25 µM (Leishmania donovani [1]): 100%
- inhibition of growth at 50 µM (Leishmania donovani [2]): 100%
- inhibition of growth at 25 µM (Leishmania donovani [3]): 99.8%
- inhibition of growth at 50 µM (Leishmania donovani [4]): 100%
- IC50 (Leishmania donovani [5]): 9.46 µM
- CC50 at 72 h [6]: 55.7 µM
- CC50 at 72 h [7]: 50.8 µM
- selectivity ratio [8]: 5.8
- selectivity ratio [9]: 5.3
- inhibition in vivo at 5 mg/kg (Leishmania donovani [10]): > 75%
- inhibition in vivo at 5 mg/kg (Leishmania donovani [11]): > 61%
- inhibition in vivo at 25 mg/kg (Mus musculus [12]): 87.5%
- fold change (FC) (Mus musculus [13]): 9.1
- fold change (FC) (Mus musculus [14]): 6.5
- fold change (FC) (Mus musculus [15]): 12.9
- fold change (FC) (Mus musculus [16]): 8.1
- fold change (FC) (Mus musculus [17]): 5.3
- fold change (FC) (Mus musculus [18]): 9.5
- inhibition in vivo at 25 mg/kg (Mus musculus [19]): 88.7%
- inhibition in vivo at 25 mg/kg (Mus musculus [20]): 94.6%
- inhibition in vivo at 25 mg/kg (Mus musculus [21]): 92.9%
- fold change (FC) (Mus musculus [22]): 7.4
- fold change (FC) (Mus musculus [23]): 4.3
